Test results reported in ChEMBL document CHEMBL1125824, “New pepstatin analogues: synthesis and pepsin inhibition” (J Med Chem, 1991).

Legend:
[1] = target: T1, Pepsin A (Sus scrofa, UniProt P00791); test: Compound was measured for the apparent inhibition constant at pepsin
Summary of the method: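 Apparent Ki from the pepsin–hemoglobin assay: pH 2.0 KCl–HCl buffer, 30 min total at 37 °C, perchloric acid quench, A280 of supernatant minus blank. IC50 came from % inhibition vs log [inhibitor], four replicates at ≥5 concentrations. Ki(app) was calculated as IC50 − 0.5[E]0, where [E]0 is the enzyme concentration.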

[2] = target: T1, Pepsin A; test: Compound was measured for the inhibition of pepsin hydrolysis of hemoglobin.
Summary of the method: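 Porcine pepsin acting on hemoglobin substrate (0.5% solution) with inhibitor in 0.02 M KCl–HCl, pH 2.0. Substrate and inhibitor were preincubated 3 min at 37 °C, then enzyme was added for 27 min at 37 °C. The reaction was quenched with 1.5 M perchloric acid, protein was spun out, and A280 was read minus a no-enzyme blank. Four replicates at ≥5 concentrations; IC50 from % inhibition vs log concentration.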

T1 sequence (P00791 whole entry): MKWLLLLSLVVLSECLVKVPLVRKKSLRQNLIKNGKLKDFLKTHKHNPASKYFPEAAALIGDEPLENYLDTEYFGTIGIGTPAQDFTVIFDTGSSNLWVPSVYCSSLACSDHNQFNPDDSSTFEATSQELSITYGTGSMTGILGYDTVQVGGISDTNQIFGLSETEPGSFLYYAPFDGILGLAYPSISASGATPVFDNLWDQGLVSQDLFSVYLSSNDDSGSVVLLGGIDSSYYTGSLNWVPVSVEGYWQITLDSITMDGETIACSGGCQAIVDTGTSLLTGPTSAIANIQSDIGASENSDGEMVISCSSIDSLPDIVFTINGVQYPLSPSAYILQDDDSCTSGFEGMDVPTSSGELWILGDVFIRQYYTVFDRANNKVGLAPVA

Row | SMILES | Ki [1] | IC50 [2]
1 | CC(C)[C@H](NC(=O)OCc1ccccc1)C(=O)N[C@H](C(=O)NC(c1ccc(O)cc1)C(O)CC(=O)O)C(C)C (stereo partly specified) | 1130 µM | 1130 µM
2 | CCCCC(NC(=O)[C@@H](NC(=O)[C@H](NC(=O)OCc1ccccc1)C(C)C)C(C)C)C(O)CC(=O)O (stereo partly specified) | 17.7 µM | 17.7 µM
3 | CCCCC(NC(=O)[C@@H](NC(=O)[C@@H](NC(=O)OCc1ccccc1)C(C)C)C(C)C)C(O)CC(=O)O (stereo partly specified) | – | 0.01 µM
4 | CC(C)CC(NC(=O)[C@@H](NC(=O)[C@H](NC(=O)OCc1ccccc1)C(C)C)C(C)C)C(O)CC(=O)O (stereo partly specified) | 39.4 µM | 39.4 µM
5 | CC(C)CC(NC(=O)[C@@H](NC(=O)[C@@H](NC(=O)OCc1ccccc1)C(C)C)C(C)C)C(O)CC(=O)O (stereo partly specified) | 0.19 µM | 0.2 µM
6 | CC(C)CC(=O)N[C@H](C(=O)N[C@H](C(=O)N[C@@H](CC(C)C)[C@@H](O)CC(=O)N[C@@H](C)C(=O)N[C@@H](CC(C)C)[C@@H](O)CC(=O)O)C(C)C)C(C)C [PEPSTATIN] | – | 0.007 µM
7 | CC(C)[C@H](NC(=O)[C@H](NC(=O)OCc1ccccc1)C(C)C)C(=O)NC(c1ccc(O)cc1)C(O)CC(=O)O (stereo partly specified) | 1540 µM | 1540 µM
8 | CC(C)[C@H](NC(=O)[C@H](NC(=O)OCc1ccccc1)C(C)C)C(=O)NC(c1ccccc1)C(O)CC(=O)O (stereo partly specified) | 346 µM | 346 µM
9 | CC(C)[C@H](NC(=O)OCc1ccccc1)C(=O)N[C@H](C(=O)NC(c1ccccc1)C(O)CC(=O)O)C(C)C (stereo partly specified) | 0.41 µM | 0.42 µM
